Experiments:
Cavia porcellus [1] = species on record: Cavia porcellus; assay: Percent inhibition of SRS-A release in vitro at a dose of 10 uM in guinea pig; type: functional
Procedure, shortened: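 Male Hartley guinea pigs were sensitized with ovalbumin (5 mg ip + 5 mg sc on day 1, 5 mg ip on day 4). About 400 mg chopped lung was preincubated with compound for 12 min at 37 °C in Tyrode's with 10 mM cysteine, then challenged with 20 μg/mL ovalbumin (final) for 0.25 h. SRS-A in ethanol-extracted supernatant was bioassayed on mepyramine-treated ileum against a rat SRS-A standard. Results are % inhibition versus vehicle, from 3-4 lungs.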

Cavia porcellus [2] = assay: Percent inhibition of bronchospasm in vivo at a dose of 25 mg/kg in guinea pig; type: functional; conditions: Bronchiole
Procedure, shortened: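 Guinea pigs were sensitized with ovalbumin and used 3-4 weeks later. They were fasted and anesthetized with dialurethane ip. Compounds were given orally 2 h before challenge. Propranolol 1 mg/kg, indomethacin 5 mg/kg and mepyramine 2 mg/kg were given iv 15 min before a 0.5 min aerosol of 0.5% ovalbumin through the tracheal cannula. The rise in inflation pressure measured bronchoconstriction. Results are % inhibition, 4-5 animals per group.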

SMILES: CC(=O)Oc1c(CCC2CCCCN2C)c(=O)n(-c2ccccc2)c2ncccc12 (centres undefined)
- inhibition at 10 µM (Cavia porcellus [1]): 19%

SMILES: CCCCc1c(OC(C)=O)c2cccnc2n(-c2ccc(OC(C)=O)c(C(=O)O)c2)c1=O
- inhibition at 10 µM (Cavia porcellus [1]): 17%

SMILES: CCCCc1c(OC(C)=O)c2cccnc2n(-c2cccc(S(C)(=O)=O)c2)c1=O
- inhibition at 10 µM (Cavia porcellus [1]): 20%

SMILES: CCCCc1c(OC(C)=O)c2cccnc2n(-c2ccc(S(C)(=O)=O)cc2)c1=O
- inhibition at 10 µM (Cavia porcellus [1]): 26%

SMILES: C=CCOc1c(CCCC)c(=O)n(-c2ccccc2)c2ncccc12
- inhibition at 10 µM (Cavia porcellus [1]): 0%

SMILES: C=CCCCCCCCc1c(OC(C)=O)c2cccnc2n(-c2ccccc2)c1=O
- inhibition at 10 µM (Cavia porcellus [1]): 15%

SMILES: CCCCc1c(O)c2c(n(-c3ccccc3)c1=O)NCCC2
- inhibition at 10 µM (Cavia porcellus [1]): 51%
- inhibition in vivo at 25 mg/kg (Cavia porcellus [2]): 17%

SMILES: CCCCc1c(O)c2cc(O)cnc2n(-c2ccccc2)c1=O
- inhibition at 10 µM (Cavia porcellus [1]): 69%
- inhibition in vivo at 25 mg/kg (Cavia porcellus [2]): 0%

SMILES: CC(C)=CCc1c(O)c2cccnc2n(-c2ccccc2)c1=O
- inhibition at 10 µM (Cavia porcellus [1]): 45%

SMILES: CCCCc1c(O)c2cc(OC)cnc2n(-c2ccccc2)c1=O
- inhibition at 10 µM (Cavia porcellus [1]): 3%

SMILES: CCCCc1c(O)c2cccnc2n(-c2cccc(Cl)c2C)c1=O
- inhibition at 10 µM (Cavia porcellus [1]): 5%

SMILES: CCCCc1c(OC(C)=O)c2cccnc2n(-c2ccc(OC)cc2)c1=O
- inhibition at 10 µM (Cavia porcellus [1]): 64%
- inhibition in vivo at 25 mg/kg (Cavia porcellus [2]): 32%

SMILES: CCCCc1c(O)c2cccnc2n(-c2ccc(SC)cc2)c1=O
- inhibition at 10 µM (Cavia porcellus [1]): 86%
- inhibition in vivo at 25 mg/kg (Cavia porcellus [2]): 8%

SMILES: CCCCc1c(O)c2cccnc2n(CCN(C)C)c1=O
- inhibition at 10 µM (Cavia porcellus [1]): 0%

SMILES: CCCCc1c(OC(C)=O)c2cccnc2n(-c2ccc(SC)cc2)c1=O
- inhibition at 10 µM (Cavia porcellus [1]): 38%

SMILES: C#CCOc1c(CCCC)c(=O)n(-c2ccccc2)c2ncccc12
- inhibition at 10 µM (Cavia porcellus [1]): 0%

SMILES: CCCCc1c(O)c2ccccc2n(-c2ccncc2)c1=O
- inhibition at 10 µM (Cavia porcellus [1]): 31%

SMILES: CCCCc1c(O)c2cccnc2n(-c2ccc(OC)c(OC)c2)c1=O
- inhibition at 10 µM (Cavia porcellus [1]): 57%
- inhibition in vivo at 25 mg/kg (Cavia porcellus [2]): 0%

SMILES: O=c1c(CC2CCCCC2)c(O)c2cccnc2n1-c1ccccc1
- inhibition at 10 µM (Cavia porcellus [1]): 30%

SMILES: CCCCc1c(O)c2cccnc2n(-c2ccc(Oc3ccccc3)cc2)c1=O
- inhibition at 10 µM (Cavia porcellus [1]): 54%
- inhibition in vivo at 25 mg/kg (Cavia porcellus [2]): 0%

SMILES: C=CCc1c(OC(C)=O)c2cccnc2n(-c2ccccc2OC)c1=O
- inhibition at 10 µM (Cavia porcellus [1]): 35%

SMILES: CCCCc1c(O)c2cc(Br)cnc2n(-c2ccccc2)c1=O
- inhibition at 10 µM (Cavia porcellus [1]): 73%
- inhibition in vivo at 25 mg/kg (Cavia porcellus [2]): 5%

SMILES: CC(=O)CCc1c(O)c2cccnc2n(-c2ccccc2)c1=O
- inhibition at 10 µM (Cavia porcellus [1]): 36%

SMILES: CCCCc1c(OCCO)c2cccnc2n(-c2ccccc2)c1=O
- inhibition at 10 µM (Cavia porcellus [1]): 86%
- inhibition in vivo at 25 mg/kg (Cavia porcellus [2]): 64%

SMILES: CCCCc1c(OCC(O)CO)c2cccnc2n(-c2ccccc2)c1=O (centres undefined)
- inhibition at 10 µM (Cavia porcellus [1]): 0%

SMILES: CCCCc1c(O)c2ccc(C)nc2n(-c2ccccc2)c1=O
- inhibition at 10 µM (Cavia porcellus [1]): 21%

SMILES: CCCCc1c(O)c2cccnc2n(-c2ccc(O)c(C(=O)O)c2)c1=O
- inhibition at 10 µM (Cavia porcellus [1]): 0%

SMILES: CCCCc1c(O)c2cccnc2n(-c2ccc(O)cc2)c1=O
- inhibition at 10 µM (Cavia porcellus [1]): 44%

SMILES: C=CCc1c(OC(C)=O)c2cccnc2n(-c2cccc(C(F)(F)F)c2)c1=O
- inhibition at 10 µM (Cavia porcellus [1]): 65%

SMILES: CCCCc1c(O)c2cccnc2n(-c2ccc(OC)cc2)c1=O
- inhibition at 10 µM (Cavia porcellus [1]): 87%
- inhibition in vivo at 25 mg/kg (Cavia porcellus [2]): 51%

SMILES: CCCCc1c(O)c2cccnc2n(-c2ccccc2C)c1=O
- inhibition at 10 µM (Cavia porcellus [1]): 55%
- inhibition in vivo at 25 mg/kg (Cavia porcellus [2]): 9%

SMILES: CCCCc1c(O)c2cccnc2n(-c2cccnc2)c1=O
- inhibition at 10 µM (Cavia porcellus [1]): 33%

SMILES: O=c1c(CCCCc2ccccc2)c(O)c2cccnc2n1-c1ccccc1
- inhibition at 10 µM (Cavia porcellus [1]): 9%

SMILES: CC(O)CCc1c(O)c2cccnc2n(-c2ccccc2)c1=O (centres undefined)
- inhibition at 10 µM (Cavia porcellus [1]): 53%
- inhibition in vivo at 25 mg/kg (Cavia porcellus [2]): 32%

SMILES: O=c1c(-c2ccccc2)c(O)c2cccnc2n1-c1ccccc1
- inhibition at 10 µM (Cavia porcellus [1]): 48%

SMILES: CC1(CCc2c(O)c3cccnc3n(-c3ccccc3)c2=O)OCCO1
- inhibition at 10 µM (Cavia porcellus [1]): 52%
- inhibition in vivo at 25 mg/kg (Cavia porcellus [2]): 0%

SMILES: Cc1c(O)c2cccnc2n(-c2ccccc2)c1=O
- inhibition at 10 µM (Cavia porcellus [1]): 52%
- inhibition in vivo at 25 mg/kg (Cavia porcellus [2]): 33%

SMILES: CCCCc1c(O)c2cccnc2n(-c2ccc(F)cc2F)c1=O
- inhibition at 10 µM (Cavia porcellus [1]): 27%

SMILES: C=CCc1c(O)c2cccnc2n(-c2cccc(C(F)(F)F)c2)c1=O
- inhibition at 10 µM (Cavia porcellus [1]): 50%
- inhibition in vivo at 25 mg/kg (Cavia porcellus [2]): 0%

SMILES: CCCCc1c(O)c2cnccc2n(-c2ccccc2)c1=O
- inhibition at 10 µM (Cavia porcellus [1]): 0%

SMILES: CCCCc1ccc(-n2c(=O)c(CCCC)c(O)c3cccnc32)cc1
- inhibition at 10 µM (Cavia porcellus [1]): 50%
- inhibition in vivo at 25 mg/kg (Cavia porcellus [2]): 13%

SMILES: CCCCc1c(O)c2nccnc2n(-c2ccccc2)c1=O
- inhibition at 10 µM (Cavia porcellus [1]): 75%
- inhibition in vivo at 25 mg/kg (Cavia porcellus [2]): 36%

SMILES: CCCCc1c(O)c2ccncc2n(-c2ccccc2)c1=O
- inhibition at 10 µM (Cavia porcellus [1]): 0%

SMILES: CCCCCCCCc1c(O)c2cccnc2n(-c2ccccc2)c1=O
- inhibition at 10 µM (Cavia porcellus [1]): 51%
- inhibition in vivo at 25 mg/kg (Cavia porcellus [2]): 0%

SMILES: C=CCc1c(O)c2cccnc2n(-c2cccc(OC)c2)c1=O
- inhibition at 10 µM (Cavia porcellus [1]): 56%
- inhibition in vivo at 25 mg/kg (Cavia porcellus [2]): 46%

SMILES: CCCCc1c(OC(C)=O)c2cccnc2n(-c2cccc([S+](C)[O-])c2)c1=O (centres undefined)
- inhibition at 10 µM (Cavia porcellus [1]): 28%

SMILES: CCCCc1c(O)c2cccnc2n(-c2cccc(SC)c2)c1=O
- inhibition at 10 µM (Cavia porcellus [1]): 62%
- inhibition in vivo at 25 mg/kg (Cavia porcellus [2]): 55%

SMILES: CCCCc1c(OC(C)=O)c2cccnc2n(-c2cccc(SC)c2)c1=O
- inhibition at 10 µM (Cavia porcellus [1]): 57%
- inhibition in vivo at 25 mg/kg (Cavia porcellus [2]): 27%

SMILES: CCCCc1c(O)c2ncccc2n(-c2ccccc2)c1=O
- inhibition at 10 µM (Cavia porcellus [1]): 43%

SMILES: CCCCc1c(O)c2cncnc2n(-c2ccccc2)c1=O
- inhibition at 10 µM (Cavia porcellus [1]): 9%

SMILES: CCCCc1c(O)c2cccnc2n(-c2ccc(C(C)O)cc2)c1=O (centres undefined)
- inhibition at 10 µM (Cavia porcellus [1]): 48%

SMILES: CCCCc1c(O)c2cccnc2n(-c2ccc(OCc3ccccc3)cc2)c1=O
- inhibition at 10 µM (Cavia porcellus [1]): 50%
- inhibition in vivo at 25 mg/kg (Cavia porcellus [2]): 0%

SMILES: CCCCc1c(O)c2cccnc2n(-c2ccccc2SC)c1=O
- inhibition at 10 µM (Cavia porcellus [1]): 32%

SMILES: C=CCc1c(OC(C)=O)c2cccnc2n(-c2ccc(OC)cc2)c1=O
- inhibition at 10 µM (Cavia porcellus [1]): 52%
- inhibition in vivo at 25 mg/kg (Cavia porcellus [2]): 42%

SMILES: CCCCc1c(O)c2cccnc2n(-c2cc(OC)c(OC)c(OC)c2)c1=O
- inhibition at 10 µM (Cavia porcellus [1]): 22%

SMILES: CCCCOc1ccc(-n2c(=O)c(CCCC)c(O)c3cccnc32)cc1
- inhibition at 10 µM (Cavia porcellus [1]): 17%

SMILES: C=CCc1c(OC(C)=O)c2cc(OC)cnc2n(-c2ccccc2)c1=O
- inhibition at 10 µM (Cavia porcellus [1]): 0%

SMILES: CCCCc1c(O)c2cc3c(nc2n(-c2ccccc2)c1=O)CCCC3
- inhibition at 10 µM (Cavia porcellus [1]): 38%

SMILES: CCCCc1c(O)c2cc3ccccc3nc2n(-c2ccccc2)c1=O
- inhibition at 10 µM (Cavia porcellus [1]): 0%

SMILES: CCCCc1c(O)c2cccnc2n(-c2ccc(C(C)=O)cc2)c1=O
- inhibition at 10 µM (Cavia porcellus [1]): 37%

SMILES: CCCCc1c(O)c2cccnc2n(-c2c(C)cccc2C)c1=O
- inhibition at 10 µM (Cavia porcellus [1]): 0%

SMILES: CCCCc1c(O)c2cc3c(nc2n(-c2ccccc2)c1=O)CCC3
- inhibition at 10 µM (Cavia porcellus [1]): 22%

SMILES: CCCCc1c(OCCCO)c2cccnc2n(-c2ccccc2)c1=O
- inhibition at 10 µM (Cavia porcellus [1]): 7%

SMILES: CCCCc1c(OCC2COC(C)(C)O2)c2cccnc2n(-c2ccccc2)c1=O (centres undefined)
- inhibition at 10 µM (Cavia porcellus [1]): 0%

SMILES: O=c1cc(O)c2cccnc2n1-c1ccccc1
- inhibition at 10 µM (Cavia porcellus [1]): 0%

SMILES: CCCCc1c(O)c2cccnc2n(Cc2ccccc2)c1=O
- inhibition at 10 µM (Cavia porcellus [1]): 0%

SMILES: CCCCc1c(=O)c2cccnc2n2c1oc1ccccc12
- inhibition at 10 µM (Cavia porcellus [1]): 14%

SMILES: C=CCc1c(O)c2cccnc2n(-c2ccc(OC)cc2)c1=O
- inhibition at 10 µM (Cavia porcellus [1]): 3%

SMILES: CCCCc1c(OCC)c2cccnc2n(-c2ccccc2)c1=O
- inhibition at 10 µM (Cavia porcellus [1]): 0%

SMILES: CCCCc1c(OCCOCC)c2cccnc2n(-c2ccccc2)c1=O
- inhibition at 10 µM (Cavia porcellus [1]): 0%

SMILES: CCCCc1c(O)nc2ncccc2c1O
- inhibition at 10 µM (Cavia porcellus [1]): 15%

SMILES: CCCCc1c(OC(C)=O)c2cccnc2n(-c2ccc([S+](C)[O-])cc2)c1=O (centres undefined)
- inhibition at 10 µM (Cavia porcellus [1]): 11%
